Laboratory results from article PMC12429009 (The FASEB Journal, 2025).
“Also recorded” adds a separate entry of the source.

Assays:
native gel or EMSA = biological target: the molecule itself; experiment: native gel or EMSA
[1] = tested on: 14‐3‐3ζ WT and mutant proteins; experiment: ATPase activity; assay type: biochemical, human; conditions: 10 μM protein, 1 mM ATP, 37°C, 2 h; three independent experiments
[2] = Oligomeric status by native PAGE; assay type: physicochemical; conditions: 15 μg protein, 10% native gel (legend: 12%), Coomassie blue
Procedure, shortened: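 Purified untagged 14‐3‐3ζ WT and mutant apoproteins (E. coli‐expressed, Ni‐NTA plus size exclusion, TEV‐cleaved), buffer‐exchanged into 50 mM Na‐HEPES pH 8.0, 150 mM NaCl, 10% glycerol, then run under nondenaturing conditions. Migration read as monomer or dimer.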

14‐3‐3 = conditions: ref 16 (Ramteke et al.); cited from earlier work
[3] = tested on: FAM‐labeled peptides (mode2 phosphopeptide); experiment: Peptide binding ability of 14‐3‐3ζ mutant proteins by fluorescence polarization; conditions: FP; FAM‐labeled peptide 62.5 nM, protein 8 to 0.0625 μM, 25°C, 30 min
Procedure, shortened: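 Untagged 14‑3‑3ζ mutants (E. coli BL21 DE3; Ni‑NTA, SEC, TEV cleavage) in 50 mM Na‑HEPES pH 8.0, 150 mM NaCl, 10% glycerol. Protein titrated 8 to 0.0625 μM against constant 62.5 nM N‑terminal FAM‑labeled phosphopeptide. Incubated 30 min at 25°C in the dark before anisotropy reading; K_D fitted.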

Molecule	stoichiometry N (native gel or EMSA)	migration on native PAGE / oligomeric state [2]	further results
14-3-3ζ E180A (natural protein, human, UniProt P63104 1-245, looked up) MDKNELVQKAKLAEQAERYDDMAACMKSVTEQGAELSNEERNLLSVAYKNVVGARRSSWRVVSSIEQKTEGAEKKQQMAREYREKIETELRDICNDVLSLLEKFLIPNASQAESKVFYLKMKGDYYRYLAEVAAGDDKKGIVDQSQQAYQEAFEISKKEMQPTHPIRLGLALNFSVFYYAILNSPEKACSLAKTAFDEAIAELDTLSEESYKDSTLIMQLLRDNLTLWTSDTQGDEAEAGEGGEN	2	–	–
E131AE180A: 14‐3‐3ζ double mutant (protein, UniProt P63104 1-245, looked up, variant E131A E180A) 14-3-3 protein zeta/delta: MDKNELVQKAKLAEQAERYDDMAACMKSVTEQGAELSNEERNLLSVAYKNVVGARRSSWRVVSSIEQKTEGAEKKQQMAREYREKIETELRDICNDVLSLLEKFLIPNASQAESKVFYLKMKGDYYRYLAAVAAGDDKKGIVDQSQQAYQEAFEISKKEMQPTHPIRLGLALNFSVFYYAILNSPEKACSLAKTAFDEAIAELDTLSEESYKDSTLIMQLLRDNLTLWTSDTQGDEAEAGEGGEN	–	–	ATPase activity (in words, compared with WT) [1]: decreased dramatically
E180A: 14‐3‐3ζ amphipathic pocket mutant (protein, left off: His6, end not stated, cleaved) MDKNELVQKAKLAEQAERYDDMAACMKSVTEQGAELSNEERNLLSVAYKNVVGARRSSWRVVSSIEQKTEGAEKKQQMAREYREKIETELRDICNDVLSLLEKFLIPNASQAESKVFYLKMKGDYYRYLAEVAAGDDKKGIVDQSQQAYQEAFEISKKEMQPTHPIRLGLALNFSVFYYAILNSPEKACSLAKTAFDEAIAELDTLSEESYKDSTLIMQLLRDNLTLWTSDTQGDEAEAGEGGEN	–	migrated as dimers	ATPase activity (in words, compared with WT) [1]: made no difference to the ATPase activity
14-3-3ζ E131A (natural protein, human, UniProt P63104 1-245, looked up) MDKNELVQKAKLAEQAERYDDMAACMKSVTEQGAELSNEERNLLSVAYKNVVGARRSSWRVVSSIEQKTEGAEKKQQMAREYREKIETELRDICNDVLSLLEKFLIPNASQAESKVFYLKMKGDYYRYLAAVAAGDDKKGIVDQSQQAYQEAFEISKKEMQPTHPIRLGLALNFSVFYYEILNSPEKACSLAKTAFDEAIAELDTLSEESYKDSTLIMQLLRDNLTLWTSDTQGDEAEAGEGGEN	2	–	–
14-3-3ζ F117AN173V (natural protein, human, UniProt P63104 1-245, looked up) MDKNELVQKAKLAEQAERYDDMAACMKSVTEQGAELSNEERNLLSVAYKNVVGARRSSWRVVSSIEQKTEGAEKKQQMAREYREKIETELRDICNDVLSLLEKFLIPNASQAESKVAYLKMKGDYYRYLAEVAAGDDKKGIVDQSQQAYQEAFEISKKEMQPTHPIRLGLALVFSVFYYEILNSPEKACSLAKTAFDEAIAELDTLSEESYKDSTLIMQLLRDNLTLWTSDTQGDEAEAGEGGEN	2	–	–
14-3-3ζ D124A (natural protein, human, UniProt P63104 1-245, looked up) MDKNELVQKAKLAEQAERYDDMAACMKSVTEQGAELSNEERNLLSVAYKNVVGARRSSWRVVSSIEQKTEGAEKKQQMAREYREKIETELRDICNDVLSLLEKFLIPNASQAESKVFYLKMKGAYYRYLAEVAAGDDKKGIVDQSQQAYQEAFEISKKEMQPTHPIRLGLALNFSVFYYEILNSPEKACSLAKTAFDEAIAELDTLSEESYKDSTLIMQLLRDNLTLWTSDTQGDEAEAGEGGEN	2	–	–
R55A: 14‐3‐3ζ dimer interface mutant (protein, left off: His6, end not stated, cleaved) MDKNELVQKAKLAEQAERYDDMAACMKSVTEQGAELSNEERNLLSVAYKNVVGAARSSWRVVSSIEQKTEGAEKKQQMAREYREKIETELRDICNDVLSLLEKFLIPNASQAESKVFYLKMKGDYYRYLAEVAAGDDKKGIVDQSQQAYQEAFEISKKEMQPTHPIRLGLALNFSVFYYEILNSPEKACSLAKTAFDEAIAELDTLSEESYKDSTLIMQLLRDNLTLWTSDTQGDEAEAGEGGEN	–	migrated as dimers	ATPase activity (earlier study) (14‐3‐3): reduction in ATP binding and hydrolysis; also recorded: ATPase defective mutant; also recorded: decrease in the ATPase activity; peptide binding of 14‐3‐3ζ mutant protein (in words) [3]: bind all peptides with the same affinity as the WT
14-3-3ζ N173V (natural protein, human, UniProt P63104 1-245, looked up) MDKNELVQKAKLAEQAERYDDMAACMKSVTEQGAELSNEERNLLSVAYKNVVGARRSSWRVVSSIEQKTEGAEKKQQMAREYREKIETELRDICNDVLSLLEKFLIPNASQAESKVFYLKMKGDYYRYLAEVAAGDDKKGIVDQSQQAYQEAFEISKKEMQPTHPIRLGLALVFSVFYYEILNSPEKACSLAKTAFDEAIAELDTLSEESYKDSTLIMQLLRDNLTLWTSDTQGDEAEAGEGGEN	2	–	–
14-3-3ζ E180AN173V (natural protein, human, UniProt P63104 1-245, looked up) MDKNELVQKAKLAEQAERYDDMAACMKSVTEQGAELSNEERNLLSVAYKNVVGARRSSWRVVSSIEQKTEGAEKKQQMAREYREKIETELRDICNDVLSLLEKFLIPNASQAESKVFYLKMKGDYYRYLAEVAAGDDKKGIVDQSQQAYQEAFEISKKEMQPTHPIRLGLALVFSVFYYAILNSPEKACSLAKTAFDEAIAELDTLSEESYKDSTLIMQLLRDNLTLWTSDTQGDEAEAGEGGEN	2	–	–
Y82AN173V: 14‐3‐3ζ double mutant, monomer (protein, left off: His6, end not stated, cleaved) MDKNELVQKAKLAEQAERYDDMAACMKSVTEQGAELSNEERNLLSVAYKNVVGARRSSWRVVSSIEQKTEGAEKKQQMAREAREKIETELRDICNDVLSLLEKFLIPNASQAESKVFYLKMKGDYYRYLAEVAAGDDKKGIVDQSQQAYQEAFEISKKEMQPTHPIRLGLALVFSVFYYEILNSPEKACSLAKTAFDEAIAELDTLSEESYKDSTLIMQLLRDNLTLWTSDTQGDEAEAGEGGEN	–	could be monomeric in nature	ATPase activity (in words, compared with WT) [1]: some ATPase activity (less than the WT); ATPase activity as percentage of the N173V mutant [1]: 20%; reduction in ATPase activity compared with N173V [1]: 80%
E131A (protein, left off: His6, end not stated, cleaved) MDKNELVQKAKLAEQAERYDDMAACMKSVTEQGAELSNEERNLLSVAYKNVVGARRSSWRVVSSIEQKTEGAEKKQQMAREYREKIETELRDICNDVLSLLEKFLIPNASQAESKVFYLKMKGDYYRYLAAVAAGDDKKGIVDQSQQAYQEAFEISKKEMQPTHPIRLGLALNFSVFYYEILNSPEKACSLAKTAFDEAIAELDTLSEESYKDSTLIMQLLRDNLTLWTSDTQGDEAEAGEGGEN	–	migrated as dimers	ATPase activity (in words, compared with WT) [1]: made no difference to the ATPase activity
14-3-3ζ E131AN173V (natural protein, human, UniProt P63104 1-245, looked up) MDKNELVQKAKLAEQAERYDDMAACMKSVTEQGAELSNEERNLLSVAYKNVVGARRSSWRVVSSIEQKTEGAEKKQQMAREYREKIETELRDICNDVLSLLEKFLIPNASQAESKVFYLKMKGDYYRYLAAVAAGDDKKGIVDQSQQAYQEAFEISKKEMQPTHPIRLGLALVFSVFYYEILNSPEKACSLAKTAFDEAIAELDTLSEESYKDSTLIMQLLRDNLTLWTSDTQGDEAEAGEGGEN	2	–	–
F117AN173V (protein, left off: His6, end not stated, cleaved) MDKNELVQKAKLAEQAERYDDMAACMKSVTEQGAELSNEERNLLSVAYKNVVGARRSSWRVVSSIEQKTEGAEKKQQMAREYREKIETELRDICNDVLSLLEKFLIPNASQAESKVAYLKMKGDYYRYLAEVAAGDDKKGIVDQSQQAYQEAFEISKKEMQPTHPIRLGLALVFSVFYYEILNSPEKACSLAKTAFDEAIAELDTLSEESYKDSTLIMQLLRDNLTLWTSDTQGDEAEAGEGGEN	–	migrated as dimers	–
E131AN173V: 14‐3‐3ζ double mutant (protein, left off: His6, end not stated, cleaved) MDKNELVQKAKLAEQAERYDDMAACMKSVTEQGAELSNEERNLLSVAYKNVVGARRSSWRVVSSIEQKTEGAEKKQQMAREYREKIETELRDICNDVLSLLEKFLIPNASQAESKVFYLKMKGDYYRYLAAVAAGDDKKGIVDQSQQAYQEAFEISKKEMQPTHPIRLGLALVFSVFYYEILNSPEKACSLAKTAFDEAIAELDTLSEESYKDSTLIMQLLRDNLTLWTSDTQGDEAEAGEGGEN	–	migrated as dimers	–
14-3-3ζ R55A (natural protein, human, UniProt P63104 1-245, looked up) MDKNELVQKAKLAEQAERYDDMAACMKSVTEQGAELSNEERNLLSVAYKNVVGAARSSWRVVSSIEQKTEGAEKKQQMAREYREKIETELRDICNDVLSLLEKFLIPNASQAESKVFYLKMKGDYYRYLAEVAAGDDKKGIVDQSQQAYQEAFEISKKEMQPTHPIRLGLALNFSVFYYEILNSPEKACSLAKTAFDEAIAELDTLSEESYKDSTLIMQLLRDNLTLWTSDTQGDEAEAGEGGEN	2	–	–
